Compounds with a hit are over-represented: about 3.4% of the library has one in this group of screens.
CHT inh: inhibits the human high affinity choline transporter. B-score at 10 µM. Q9GZV3. CHT-expressing cells, membrane potential dye, choline response; hits give low values. 310,000 compounds, 0.86% hits. AID 488975;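 active = B-score over 3 SD under the library average, and starting fluorescence ratio not unusually high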;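 note: choline stimulus applied at its EC90 after an EC20 pre-addition; B-score computed on integrated fluorescence ratio after choline addition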
Target sequence (Q9GZV3 whole entry, looked up): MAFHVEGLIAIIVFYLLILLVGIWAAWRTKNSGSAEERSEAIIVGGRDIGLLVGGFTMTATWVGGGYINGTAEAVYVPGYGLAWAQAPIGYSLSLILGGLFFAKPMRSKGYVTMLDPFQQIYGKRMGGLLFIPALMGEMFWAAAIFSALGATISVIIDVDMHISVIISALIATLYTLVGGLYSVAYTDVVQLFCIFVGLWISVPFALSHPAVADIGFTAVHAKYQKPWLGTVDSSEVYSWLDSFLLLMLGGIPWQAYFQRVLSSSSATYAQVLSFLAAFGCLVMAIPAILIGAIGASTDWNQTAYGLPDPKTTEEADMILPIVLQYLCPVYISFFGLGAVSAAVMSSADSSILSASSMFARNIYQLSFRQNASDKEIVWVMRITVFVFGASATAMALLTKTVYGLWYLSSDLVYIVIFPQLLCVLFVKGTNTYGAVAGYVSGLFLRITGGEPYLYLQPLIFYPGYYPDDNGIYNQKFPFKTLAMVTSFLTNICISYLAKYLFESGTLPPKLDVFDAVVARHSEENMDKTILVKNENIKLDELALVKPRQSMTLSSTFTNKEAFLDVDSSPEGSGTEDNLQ
IMP-1 inh: inhibitors of Pseudomonas aeruginosa IMP-1 metallo-beta-lactamase. 290,000 compounds, 0.45% hits. purified IMP-1, nitrocefin hydrolysis, epi-absorbance fluorescence. inhibition, % at 5.6 µM;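 active = inhibition above the mean plus 3 SD of all compounds in the same screening run, cut at about 4.5% in these data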;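 note: 0% = IMP-1 with DMSO and 100% = DMSO wells lacking enzyme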
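Assay system: purified IMP-1; Quantity: IMP-1 0.2 nM before substrate addition; Medium: HEPES buffer pH 7.1 with ZnSO4 and Brij 35; Incubation: 15 min enzyme–compound preincubation, then 25 min nitrocefin reaction, 25 °C; Signal: fluorescence quenching readout, ex 480/em 530 nm; Controls: DMSO with and without IMP-1; Repeats: singlicate testing.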
ANO1 block: mouse TMEM16A channel inhibition, primary screen | HEK293 TMEM16A/YFP iodide influx fluorescence, ionomycin | normalized B-score (activity score, 25-100; higher = stronger inhibition) at 10 µM | 310,000 compounds, 1.2% hits | Q8BHY3 | AID 588511;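 active = ratio plate-corrected score three or more library SD toward inhibition, starting fluorescence score within five deviations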;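 note: score derived from kinetic fluorescence span divided by baseline fluorescence per well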
CHT allo act: allosteric activators of human choline transporter CHT; CHT-expressing cells, membrane potential dye, choline EC20; hits give high values; LV-AA mutant CHT in HEK293 cells; 310,000 compounds, 0.49% hits; Q9GZV3; B-score at 10 µM;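 active = initial fluorescence not abnormally high and integrated response B-score, plate-corrected, over 3 SD above library mean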
VIM-2 inhibitor: blocks Pseudomonas aeruginosa VIM-2 metallo-beta-lactamase | purified VIM-2, nitrocefin hydrolysis, epi-absorbance fluorescence | inhibition, % at 5.6 µM | 290,000 compounds, 0.89% hits | AID 1527;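 active = inhibition above the mean of all tested compounds plus 3 SD, cutoff set per screening run, cut at about 7.5% in these data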;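 note: red hydrolysis product quenches plate fluorescence so inhibitors raise well fluorescence; 0% = enzyme with DMSO and 100% = DMSO without enzyme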
ANO1 activ: activates or potentiates the mouse TMEM16A chloride channel. AID 623877. HEK293 TMEM16A/YFP-H148Q/I152L, iodide quench fluorescence; hits give low values. Q8BHY3. 340,000 compounds, 0.3% hits. B-score at 10 µM;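 active = fluorescence-ratio B-score plate-corrected deviation score at least 3 library SD below zero, with starting fluorescence score within 5 deviations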;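 note: channel opened by trigger with iodide after compound preincubation; score built on the fluorescence ratio of max minus min over baseline; more negative score means more quench and so TMEM16A activation or potentiation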
The depositor's hits bear a star; i = inactive; · = no result shown.

SMILES	CHT inh	IMP-1 inh	ANO1 block	CHT allo act	VIM-2 inhibitor	ANO1 activ
C=CCSc1nnc(-c2cc3c(C(F)(F)F)nn(C)c3s2)n1C	i	-1	i	i	0	i
C[N+]1(CCCCSc2ccc(O)cc2)CCCCC1	i	0	i	i	-1	i
CN(C)c1ccc(C(=O)N2CCN(C(=O)C3CCCO3)CC2)cc1 (stereo unspecified)	·	·	·	·	·	i
CCN(Cc1ccccc1)c1ccc(/C=N/N=C(N)N)cc1	i	-1	100*	i	0	i
C[N+](C)(C)CCOC(N)=O	i	·	i	i	·	-5.7*
O=C(Cc1ccccc1)NN1C(=O)C2C3C=CC(C3)C2C1=O (stereo unspecified)	i	-1	i	i	-3	-38*
CCOC(=O)c1cnn(-c2cc(C)cc(C)c2)c1N	i	-3	i	i	-1	i
Cc1ccc(NC(=O)C2CSC3(C)CCC(=O)N23)cc1S(=O)(=O)N1CCOCC1 (stereo unspecified)	·	·	·	·	·	i
COc1ccc(C(=O)Nc2nnc(-c3ccco3)s2)cc1	i	7.3*	i	i	1	i
Cc1ccc(S(=O)(=O)N(C)CC(=O)O/N=C(\N)c2cccc(Br)c2)cc1	i	-3	i	i	-1	-14*
Cc1cccc(C(=O)NC(=S)NNC(=O)c2ccccc2Cl)c1	i	-6	100*	i	-4	i
CC(C)(C)n1nnnc1C(c1ccccn1)N(Cc1ccccc1)Cc1ccc(Cl)cc1 (stereo unspecified)	i	-2	i	i	-2	-5.1*
COC(=O)c1ccc(-n2c(C)ccc2-c2ccccc2)cc1	i	-3	i	i	-1	i
COc1ccccc1CN1CC(C(=O)NCc2cc(F)cc(C(F)(F)F)c2)CCC1=O (stereo unspecified)	i	-3	i	i	-1	i
COC(=O)c1cccc(C(=O)N2CCCC(Nc3ccc(C)c(C)c3)C2)c1 (stereo unspecified)	i	0	i	i	-4	i
Cc1ccc(C)c(NC(=S)NCCc2ccc(F)cc2)c1	i	20*	i	i	-2	i
O=c1oc2c(CN3CCOCC3)c(O)c(Cl)cc2c2c1CCCC2	i	5.3*	i	i	2	i
CCOC(=O)c1ccc([N+](=O)[O-])c(CS(=O)(=O)c2ccc(Cl)cc2)c1	i	-2	i	i	-1	i
O=C(Nc1cccc(Br)c1)c1ccc(CN2CCc3ccccc3C2)cc1	i	-1	25*	i	1	i
COc1ccc2cc(C(N)=O)c(=Nc3ccc(C)cc3)oc2c1	i	-3	i	i	-2	-7.7*
COc1ccc(N2C(=O)CSC2c2ccc(F)c(F)c2)cc1 (stereo unspecified)	i	-1	i	i	-2	-8.5*
CCN(CC)S(=O)(=O)c1ccc(N2CCCC2)c(NC(=O)CC(C)(C)C)c1	i	-1	i	i	0	i
Cn1cc(C(=O)C(F)(F)F)c2ccccc21	i	5.8*	i	i	2	i
O=C1NC(c2ccccc2)=C(c2ccc3ccccc3n2)C(c2ccc(F)cc2)N1 (stereo unspecified)	i	-2	i	i	-1	i
COc1ccccc1N(Cc1ccccc1)S(=O)(=O)c1cccc(C(=O)N2CCCCC2)c1	·	·	·	·	·	i
C=CCNc1nc(Nc2ccc(OC)cc2)nc(OCC)n1	i	-1	i	i	0	i
CN(CC(=O)Nc1ccccc1Cl)C(=O)C1CCN(C(=O)c2ccc(F)cc2)CC1	·	·	·	·	·	i
Cc1ccn2cc(-c3ccc(Br)cc3)nc2c1	i	-1	i	i	0	i
Cc1ccc(Cn2nnc3c(=O)[nH]c(C4CCN(S(=O)(=O)c5ccc(F)cc5)CC4)nc32)cc1	i	18*	i	i	-3	i

Assay outcomes as filed in PubChem BioAssay.
